Legend:
PC-3 [1] = test: Induction of apoptosis in human PC3 cells assessed as necrotic cells at 50 uM after 16 hrs by F2N12S and CYTOX AADvanced double staining-based flow cytometric analysis (reference value: 2 to 3%); assay type: functional
PC-3 [2] = test: Antiproliferative activity against human PC3 cells after 3 days by WST-1 assay; assay type: functional, cell-based; settings: PC-3, 72 h
Method in brief: (§1)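 Cells from ATCC; PC-3 and LNCaP grown in RPMI-1640 and DU145 in EMEM, each with 10% FBS and 1% penicillin/streptomycin, 37 °C, 5% CO2. Seeded 3,200 cells/well and exposed for 3 days to at least five doses, with DMSO as vehicle control. WST-1 reagent added for 3 h at 37 °C, absorbance read at 430 nm. IC50 taken from a linear inhibition plot; mean ± SD of three independent experiments.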

PC-3 [3] = test: Induction of apoptosis in human PC3 cells assessed as viable cells at 30 uM after 16 hrs by F2N12S and CYTOX AADvanced double staining-based flow cytometric analysis (reference value: 95%); assay type: functional; settings: PC-3, 16 h, read-out: Activity
PC-3 [4] = test: Induction of apoptosis in human PC3 cells assessed as viable cells at 5 uM after 16 hrs by F2N12S and CYTOX AADvanced double staining-based flow cytometric analysis (reference value: 95%); assay type: functional; settings: PC-3, 16 h, read-out: Activity
PC-3 [5] = test: Cell cycle arrest in human PC3 cells assessed as accumulation at G2/M phase at 20 uM after 24 hrs by propidium iodide staining-based flow cytometry (reference value: 27.8%); assay type: functional
PC-3 [6] = test: Induction of apoptosis in human PC3 cells assessed as apoptotic cells at 30 uM after 16 hrs by F2N12S and CYTOX AADvanced double staining-based flow cytometric analysis (reference value: 2 to 3%); assay type: functional
PC-3 [7] = test: Cell cycle arrest in human PC3 cells assessed as accumulation at S phase at 20 uM after 24 hrs by propidium iodide staining-based flow cytometry (reference value: 8.0%); assay type: functional
PWR-1E = test: Antiproliferative activity against human PWR-1E cells after 3 days by WST-1 assay; assay type: cell-based; settings: 72 h
Method in brief: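 PWR-1E benign prostate epithelial cells grown in keratinocyte serum-free medium with bovine pituitary extract and recombinant human EGF. Seeded 3,200 cells/well and treated for 3 days at 37 °C, with DMSO as vehicle control. WST-1 reagent added for 3 h, absorbance read at 430 nm. IC50 from a linear inhibition plot over at least five doses; mean ± SD, n = 3.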

PC-3 [8] = test: Cell cycle arrest in human PC3 cells assessed as accumulation at G0/G1 phase at 10 uM after 24 hrs by propidium iodide staining-based flow cytometry (reference value: 37.5%); assay type: functional
PC-3 [9] = test: Induction of apoptosis in human PC3 cells assessed as apoptotic cells after 16 hrs by F2N12S and CYTOX AADvanced double staining-based flow cytometric analysis; assay type: functional, cell-based
PC-3 [10] = test: Induction of apoptosis in human PC3 cells assessed as apoptotic cells at 20 uM after 16 hrs by F2N12S and CYTOX AADvanced double staining-based flow cytometric analysis (reference value: 2 to 3%); assay type: functional
PC-3 [11] = test: Induction of apoptosis in human PC3 cells assessed as necrotic cells at 100 uM after 16 hrs by F2N12S and CYTOX AADvanced double staining-based flow cytometric analysis (reference value: 2 to 3%); assay type: functional
PC-3 [12] = test: Cell cycle arrest in human PC3 cells assessed as accumulation at G0/G1 phase at 10 uM after 16 hrs by propidium iodide staining-based flow cytometry (reference value: 34.1%); assay type: functional
PC-3 [13] = test: Cell cycle arrest in human PC3 cells assessed as accumulation at G2/M phase at 20 uM after 16 hrs by propidium iodide staining-based flow cytometry (reference value: 32.3%); assay type: functional
PC-3 [14] = test: Induction of apoptosis in human PC3 cells assessed as viable cells at 100 uM after 16 hrs by F2N12S and CYTOX AADvanced double staining-based flow cytometric analysis (reference value: 95%); assay type: functional; settings: PC-3, 16 h, read-out: Activity
PC-3 [15] = test: Cell cycle arrest in human PC3 cells assessed as accumulation at S phase at 20 uM after 16 hrs by propidium iodide staining-based flow cytometry (reference value: 9.9%); assay type: functional
PC-3 [16] = test: Induction of apoptosis in human PC3 cells assessed as viable cells at 10 uM after 16 hrs by F2N12S and CYTOX AADvanced double staining-based flow cytometric analysis (reference value: 95%); assay type: functional; settings: PC-3, 16 h, read-out: Activity
[17] = Cmax in C57BL/6J mouse prostate at 240 mg/kg, po administered as single dose measured after 6 hrs post administration; assay type: ADME, organism-based, Prostate gland; set-up: dose 240 mg/kg, route oral
PC-3 [18] = test: Induction of apoptosis in human PC3 cells assessed as necrotic cells at 30 uM after 16 hrs by F2N12S and CYTOX AADvanced double staining-based flow cytometric analysis (reference value: 2 to 3%); assay type: functional
PC-3 [19] = test: Cell cycle arrest in human PC3 cells assessed as accumulation at G0/G1 phase at 20 uM after 16 hrs by propidium iodide staining-based flow cytometry (reference value: 34.1%); assay type: functional
PC-3 [20] = test: Induction of apoptosis in human PC3 cells assessed as necrotic cells at 1 uM after 16 hrs by F2N12S and CYTOX AADvanced double staining-based flow cytometric analysis (reference value: 2 to 3%); assay type: functional
PC-3 [21] = test: Induction of apoptosis in human PC3 cells assessed as apoptotic cells at 10 uM after 16 hrs by F2N12S and CYTOX AADvanced double staining-based flow cytometric analysis (reference value: 2 to 3%); assay type: functional
PC-3 [22] = test: Induction of apoptosis in human PC3 cells assessed as viable cells at 20 uM after 16 hrs by F2N12S and CYTOX AADvanced double staining-based flow cytometric analysis (reference value: 95%); assay type: functional; settings: PC-3, 16 h, read-out: Activity
PC-3 [23] = test: Induction of apoptosis in human PC3 cells assessed as viable cells at 1 uM after 16 hrs by F2N12S and CYTOX AADvanced double staining-based flow cytometric analysis (reference value: 95%); assay type: functional; settings: PC-3, 16 h, read-out: Activity
PC-3 [24] = test: Cell cycle arrest in human PC3 cells assessed as accumulation at S phase at 10 uM after 24 hrs by propidium iodide staining-based flow cytometry (reference value: 8.0%); assay type: functional
PC-3 [25] = test: Induction of apoptosis in human PC3 cells assessed as necrotic cells at 20 uM after 16 hrs by F2N12S and CYTOX AADvanced double staining-based flow cytometric analysis (reference value: 2 to 3%); assay type: functional
PC-3 [26] = test: Induction of apoptosis in human PC3 cells assessed as viable cells at 50 uM after 16 hrs by F2N12S and CYTOX AADvanced double staining-based flow cytometric analysis (reference value: 95%); assay type: functional; settings: PC-3, 16 h, read-out: Activity
DU-145 = test: Antiproliferative activity against human DU145 cells after 3 days by WST-1 assay; assay type: functional, cell-based; settings: DU-145, 72 h; method in brief: as §1
PC-3 [27] = test: Induction of apoptosis in human PC3 cells assessed as necrotic cells at 5 uM after 16 hrs by F2N12S and CYTOX AADvanced double staining-based flow cytometric analysis (reference value: 2 to 3%); assay type: functional
PC-3 [28] = test: Cell cycle arrest in human PC3 cells assessed as accumulation at G2/M phase at 10 uM after 16 hrs by propidium iodide staining-based flow cytometry (reference value: 32.3%); assay type: functional
PC-3 [29] = test: Induction of apoptosis in human PC3 cells assessed as apoptotic cells at 5 uM after 16 hrs by F2N12S and CYTOX AADvanced double staining-based flow cytometric analysis (reference value: 2 to 3%); assay type: functional
PC-3 [30] = test: Cell cycle arrest in human PC3 cells assessed as accumulation at G0/G1 phase at 20 uM after 24 hrs by propidium iodide staining-based flow cytometry (reference value: 37.5%); assay type: functional
PC-3 [31] = test: Induction of apoptosis in human PC3 cells assessed as apoptotic cells at 100 uM after 16 hrs by F2N12S and CYTOX AADvanced double staining-based flow cytometric analysis (reference value: 2 to 3%); assay type: functional
PC-3 [32] = test: Induction of apoptosis in human PC3 cells assessed as apoptotic cells at 1 uM after 16 hrs by F2N12S and CYTOX AADvanced double staining-based flow cytometric analysis (reference value: 2 to 3%); assay type: functional
LNCaP = test: Antiproliferative activity against human LNCAP cells after 3 days by WST-1 assay; assay type: functional, cell-based; settings: 72 h; method in brief: as §1
PC-3 [33] = test: Cell cycle arrest in human PC3 cells assessed as accumulation at G2/M phase at 10 uM after 24 hrs by propidium iodide staining-based flow cytometry (reference value: 27.8%); assay type: functional
PC-3 [34] = test: Induction of apoptosis in human PC3 cells assessed as apoptotic cells at 50 uM after 16 hrs by F2N12S and CYTOX AADvanced double staining-based flow cytometric analysis (reference value: 2 to 3%); assay type: functional
PC-3 [35] = test: Induction of apoptosis in human PC3 cells assessed as necrotic cells at 10 uM after 16 hrs by F2N12S and CYTOX AADvanced double staining-based flow cytometric analysis (reference value: 2 to 3%); assay type: functional
PC-3 [36] = test: Cell cycle arrest in human PC3 cells assessed as accumulation at S phase at 10 uM after 16 hrs by propidium iodide staining-based flow cytometry (reference value: 9.9%); assay type: functional

Row | Compound | Activity (PC-3 [1]) [%] | IC50 (PC-3 [2]) [µM] | viability at 30 µM (PC-3 [3]) [%] | viability at 5 µM (PC-3 [4]) [%] | Activity (PC-3 [5]) [%] | Activity (PC-3 [6]) [%] | Activity (PC-3 [7]) [%] | IC50 (PWR-1E) [µM] | Activity (PC-3 [8]) [%] | Activity (PC-3 [10]) [%] | Activity (PC-3 [11]) [%] | Activity (PC-3 [12]) [%] | Activity (PC-3 [13]) [%] | viability at 100 µM (PC-3 [14]) [%] | Activity (PC-3 [15]) [%] | viability at 10 µM (PC-3 [16]) [%] | Activity (PC-3 [18]) [%] | Activity (PC-3 [19]) [%] | Activity (PC-3 [20]) [%] | Activity (PC-3 [21]) [%] | also measured
1 | COc1cc(-c2oc3ccccc3c(=O)c2O)cc(OC)c1OC | 2 | 32.1 | 43 | 81 | 31.2 | 54 | 6 | > 50 | 34.6 | 50 | 3 | 31.2 | 26.6 | 24 | 11.7 | 66 | 2 | 33.3 | 2 | 39 | Activity (PC-3 [9]): Dose-dependent effect; Cmax [17]: 18.4 nM; viability at 20 µM (PC-3 [22]): 47%; viability at 1 µM (PC-3 [23]): 90%; Activity (PC-3 [24]): 6%; Activity (PC-3 [25]): 3%; viability at 50 µM (PC-3 [26]): 45%; IC50 (DU-145): 27.2 µM; Activity (PC-3 [27]): 2%; Activity (PC-3 [28]): 33%; Activity (PC-3 [29]): 11%; Activity (PC-3 [30]): 33.8%; Activity (PC-3 [31]): 73%; Activity (PC-3 [32]): 6%; IC50 (LNCaP): 14.7 µM; Activity (PC-3 [33]): 33.3%; Activity (PC-3 [34]): 61%; Activity (PC-3 [35]): 2%; Activity (PC-3 [36]): 12.3%
2 | CCCCCN(CCCCC)CCCOc1c(-c2cc(OC)c(OC)c(OC)c2)oc2ccccc2c1=O | 35 | 5.8 | 0 | 46 | 26.4 | 92 | 1.9 | 14.8 | 52.6 | 94 | 72 | 51.3 | 34.8 | 0 | 6.5 | 3 | 8 | 40.8 | 2 | 93 | Activity (PC-3 [9]): Dose-dependent effect; viability at 20 µM (PC-3 [22]): 0%; viability at 1 µM (PC-3 [23]): 87%; Activity (PC-3 [24]): 3.7%; Activity (PC-3 [25]): 6%; viability at 50 µM (PC-3 [26]): 0%; IC50 (DU-145): 12.3 µM; Activity (PC-3 [27]): 3%; Activity (PC-3 [28]): 28.6%; Activity (PC-3 [29]): 51%; Activity (PC-3 [30]): 59.8%; Activity (PC-3 [31]): 27%; Activity (PC-3 [32]): 10%; IC50 (LNCaP): 5.1 µM; Activity (PC-3 [33]): 25.4%; Activity (PC-3 [34]): 65%; Activity (PC-3 [35]): 4%; Activity (PC-3 [36]): 4.5%
3 | CCOc1c(-c2cc(OC)c(OC)c(OC)c2)oc2ccccc2c1=O | 5 | 0.9 | 94 | 95 | 17.9 | 3 | 11.8 | 8.05 | 40.8 | 5 | 6 | 55.7 | 24.5 | 91 | 4.6 | 95 | 3 | 59 | 3 | 3 | viability at 20 µM (PC-3 [22]): 93%; viability at 1 µM (PC-3 [23]): 94%; Activity (PC-3 [24]): 18.7%; Activity (PC-3 [25]): 5%; viability at 50 µM (PC-3 [26]): 92%; IC50 (DU-145): 6.2 µM; Activity (PC-3 [27]): 3%; Activity (PC-3 [28]): 22.2%; Activity (PC-3 [29]): 3%; Activity (PC-3 [30]): 48.6%; Activity (PC-3 [31]): 6%; Activity (PC-3 [32]): 3%; IC50 (LNCaP): 5.4 µM; Activity (PC-3 [33]): 19.3%; Activity (PC-3 [34]): 5%; Activity (PC-3 [35]): 3%; Activity (PC-3 [36]): 7.7%

From ChEMBL document CHEMBL4043132, “3-O-Substituted-3',4',5'-trimethoxyflavonols: Synthesis and cell-based evaluation as anti-prostate cancer agents” (Bioorg Med Chem, 2017)
